# Test results published in the M2OR odorant receptor database.
# System: T1, A0A140T8K0
# T1 sequence (whole entry): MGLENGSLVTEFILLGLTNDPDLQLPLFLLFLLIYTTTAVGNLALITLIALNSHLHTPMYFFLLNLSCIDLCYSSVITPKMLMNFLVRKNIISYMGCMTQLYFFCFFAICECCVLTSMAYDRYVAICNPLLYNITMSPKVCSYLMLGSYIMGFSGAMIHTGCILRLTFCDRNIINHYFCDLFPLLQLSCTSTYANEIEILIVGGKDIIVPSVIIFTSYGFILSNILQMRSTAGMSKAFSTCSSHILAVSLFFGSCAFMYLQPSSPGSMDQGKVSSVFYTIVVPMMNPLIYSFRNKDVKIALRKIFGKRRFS
# Conditions: stereoisomer not certain
# In short: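 Assay methods differ from source to source, frequently being transient luciferase assays in mammalian cell lines. For each receptor–molecule pair, the label responsive (active) applies when the original authors judged the measured signal statistically different from baseline, and non-responsive (inactive) applies otherwise.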
row,Compound,odorant receptor agonist call
1,C=C(CC)CCCC(C)(C)O,inactive
2,Cc1ccccc1OC(=O)C(C)C,inactive
3,CC(C)=C1CCC(C)CC1=O (centres undefined),inactive
4,O=C([O-])CCCCCCCC(=O)[O-].[H+].[H+],inactive
5,C=CC(=O)CCCCC,inactive
6,CSSCc1ccco1,inactive
7,CCc1occc(=O)c1O,inactive
8,C1CCOCC1,inactive
9,CC=CC(=O)C1=C(C)CCCC1(C)C,inactive
10,C=CC(C)=CCC=C(C)CCC=C(C)C,inactive
11,CC1(C)CC(=O)CC(=O)C1,inactive
12,CC(=O)C1(C)CC2=C(CCCC2(C)C)CC1C (centres undefined),inactive
13,C=CC(=C)CCC=C(C)CCC=C(C)C,inactive
14,CCCCCCC=CC=O,inactive
15,CC(C)CCN,inactive
16,O=C(OCc1ccccc1)c1ccccc1O,inactive
17,CCOC(=O)CC(C)C,inactive
18,CC(CC=O)CCCC(C)(C)O (centres undefined),inactive
19,CCc1ccccc1O,inactive
20,O=C([O-])CCCCCCC(=O)[O-].[H+].[H+],inactive

row,Compound,odorant receptor agonist call
1,c1ccc2ncccc2c1,inactive
2,CCCC=O,inactive
3,COc1ccccc1,inactive
4,C=C(C)C1CC=C(C)CC1 (centres undefined),inactive
5,CCCCCCCCOC=O,active
6,CCCCCCCCC=CC=O,inactive
7,OCC=Cc1ccccc1,inactive
8,CCCCC=O,inactive
9,CC=C(C)C=O,inactive
10,CCC=CCCCCC=O,inactive
11,CCCCCCC(=O)OCCCC,inactive
12,CCCCCCC(C)O (centres undefined),inactive
13,CCSCC,inactive
14,COc1nccnc1C,inactive
15,O=C(O)CCCCCCCCC(=O)O,active
16,CNc1ccccc1C(=O)OC,inactive
17,CC(C)CS,inactive
18,Cc1occc1SSc1ccoc1C,inactive
19,O=C(O)C1CCC1,inactive
